The structures appear in SMILES notation.

The target in this assay is Prothrombin (Bos taurus, UniProt P00735). Nature of the assay: Bovine thrombin concentration at which clotting time was prolonged 2x over the control. It counts as functional. The note with it: read-out: I50. The method in brief:
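Clotting assay at 25 °C. The read-out was the time from thrombin addition to clot formation.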
With `CCCCNC(=O)C(CCCNC(=N)N)NS(=O)(=O)c1cccc2ccccc12` (centres undefined), the IC50 was determined as 50 µM.
Under `COC1CCN(C(=O)C(CCCN=C(N)N)NS(=O)(=O)c2cccc3c(N(C)C)cccc23)CC1` (centres undefined) stands 4 µM.
Next, `CCc1ccc2cc(S(=O)(=O)NC(CCCNC(=N)N)C(=O)N3CCC(CC)CC3)ccc2c1` (centres undefined): 0.7 µM.
Under `CCOc1cccc2c(S(=O)(=O)NC(CCCNC(=N)N)C(=O)N3CCC(CC)CC3)cccc12` (centres undefined) stands 0.1 µM; under `CCCCN(C)C(=O)C(CCCNC(=N)N)NS(=O)(=O)c1ccc2ccccc2c1` (centres undefined), 50 µM; under `CCC1CCN(C(=O)C(CCCN=C(N)N)NS(=O)(=O)c2ccc3cc(OC)c(OC)cc3c2)CC1` (centres undefined), 0.15 µM.
Take `CC1CCN(C(=O)C(CCCN=C(N)N)NS(=O)(=O)c2cccc3ccccc23)CC1` (centres undefined): the IC50 was 4 µM.
Consider `CC1CCN(C(=O)C(CCCN=C(N)N)NS(=O)(=O)c2ccc3c(c2)OCCCO3)CC1` (centres undefined), for which the IC50 is 8 µM.
Regarding `CN(C)c1cccc2c(S(=O)(=O)NC(CCCNC(=N)N)C(=O)NCC3CCCCC3)cccc12` (centres undefined), the IC50 stood at 40 µM.
Under `CN(C)c1cccc2c(S(=O)(=O)NC(CCCNC(=N)N)C(=O)NC3CCCCC3)cccc12` (centres undefined) stands 500 µM; under `CCC1CCN(C(=O)C(CCCN=C(N)N)NS(=O)(=O)c2ccc3cc(C)ccc3c2)CC1` (centres undefined), 0.5 µM.
As for `CCC1CCN(C(=O)C(CCCN=C(N)N)NS(=O)(=O)c2ccc3ccc(O)cc3c2)CC1` (centres undefined), the IC50 stood at 6 µM.
Next, `CCCC1CCN(C(=O)C(CCCN=C(N)N)NS(=O)(=O)c2cccc3c(N(C)C)cccc23)CC1` (centres undefined): 1 µM.
`CC1CCN(C(=O)C(CCCNC(=N)N)NS(=O)(=O)c2cccc3c2CCCC3)CC1` (centres undefined): the IC50 amounted to 1 µM.
Next, `CCCCN(C)C(=O)C(CCCN=C(N)N)NS(=O)(=O)c1cccc2ccccc12` (centres undefined): 50 µM.
Under `CN(C)c1cccc2c(S(=O)(=O)NC(CCCN=C(N)N)C(=O)N3CCCCCCC3)cccc12` (centres undefined) stands 1 µM.
With `COc1cccc2cccc(S(=O)(=O)NC(CCCN=C(N)N)C(=O)N3CCC(C)CC3)c12` (centres undefined), the IC50 turned out to be 4 µM.
Next, `CC1CCN(C(=O)C(CCCN=C(N)N)NS(=O)(=O)c2ccc3ccccc3c2)CC1` (centres undefined): 4.5 µM; `CN(C)c1cccc2c(S(=O)(=O)NC(CCCNC(=N)N)C(=O)N3CCCCCCCC3)cccc12` (centres undefined): 2 µM; `CN(C)c1cccc2c(S(=O)(=O)NC(CCCNC(=N)N)C(=O)N3CCCCCC3)cccc12` (centres undefined): 0.9 µM.
With `C=CCNC(=O)C(CCCN=C(N)N)NS(=O)(=O)c1cccc2c(N(C)C)cccc12` (centres undefined), the IC50 was determined as 10 µM.
Under `CCC1CCN(C(=O)C(CCCN=C(N)N)NS(=O)(=O)c2ccc3cc(OC(C)C)ccc3c2)CC1` (centres undefined) stands 0.8 µM; under `CCCCN(CC)C(=O)C(CCCN=C(N)N)NS(=O)(=O)c1cccc2c(N(C)C)cccc12` (centres undefined), 50 µM.
With `CCNC(=O)C(CCCN=C(N)N)NS(=O)(=O)c1cccc2c(N(C)C)cccc12` (centres undefined), the IC50 came to 100 µM.
Next, `CCC1CCN(C(=O)C(CCCNC(=N)N)NS(=O)(=O)c2ccc3cc(OC)ccc3c2)CC1` (centres undefined): 0.2 µM; `CN(C)c1cccc2c(S(=O)(=O)NC(CCCN=C(N)N)C(=O)N3CC4CCCC(C4)C3)cccc12` (centres undefined): 10 µM; `CCC1CCN(C(=O)C(CCCN=C(N)N)NS(=O)(=O)c2cccc3c(C(=O)O)cccc23)CC1` (centres undefined): 1000 µM.
Next, `CN(C)c1cccc2c(S(=O)(=O)NC(CCCNC(=N)N)C(=O)NC3CC3)cccc12` (centres undefined): 500 µM.
As for `CN(C)c1cccc2c(S(=O)(=O)NC(CCCNC(=N)N)C(=O)N3CCC(C(C)(C)C)CC3)cccc12` (centres undefined), the IC50 was 2 µM.
Under `CC1CCCN(C(=O)C(CCCNC(=N)N)NS(=O)(=O)c2cccc3c(N(C)C)cccc23)C1` (centres undefined) stands 6.5 µM.
Regarding `CCCOc1cccc2c(S(=O)(=O)NC(CCCNC(=N)N)C(=O)N3CCC(CC)CC3)cccc12` (centres undefined), the IC50 is 0.5 µM.
Under `CCC1CCN(C(=O)C(CCCNC(=N)N)NS(=O)(=O)c2cccc3c2oc2ccccc23)CC1` (centres undefined) stands 0.2 µM.
Under `CCC1CCN(C(=O)C(CCCN=C(N)N)NS(=O)(=O)c2ccc3cc(N(C)C)ccc3c2)CC1` (centres undefined) stands 0.3 µM; under `CN(C)c1cccc2c(S(=O)(=O)NC(CCCNC(=N)N)C(=O)N3CCSCC3)cccc12` (centres undefined), 2 µM; under `CCC1CCN(C(=O)C(CCCNC(=N)N)NS(=O)(=O)c2ccc3c(c2)OCCCO3)CC1` (centres undefined), 5 µM.
Next, `CCC1CCN(C(=O)C(CCCNC(=N)N)NS(=O)(=O)c2ccc3ccc(OC)cc3c2)CC1` (centres undefined): 0.1 µM.
Regarding `CCC1CCN(C(=O)C(CCCNC(=N)N)NS(=O)(=O)c2ccc3c(c2)CCCC3)CC1` (centres undefined), the IC50 came to 0.7 µM.
Under `CCCCCNC(=O)C(CCCN=C(N)N)NS(=O)(=O)c1cccc2c(N(C)C)cccc12` (centres undefined) stands 130 µM; under `CC(C)C1CCN(C(=O)C(CCCN=C(N)N)NS(=O)(=O)c2cccc3c(N(C)C)cccc23)CC1` (centres undefined), 1 µM.
Under `CCOCCNC(=O)C(CCCN=C(N)N)NS(=O)(=O)c1cccc2c(N(C)C)cccc12` (centres undefined) stands 5 µM; under `CCCCN(C)C(=O)C(CCCNC(=N)N)NS(=O)(=O)c1cccc2c(N(C)C)cccc12` (centres undefined), 2 µM; under `CC1CCCCN1C(=O)C(CCCN=C(N)N)NS(=O)(=O)c1cccc2c(N(C)C)cccc12` (centres undefined), 1.3 µM.
Next, `CCC1CCN(C(=O)C(CCCNC(=N)N)NS(=O)(=O)c2cc(OC)c3cc(OC)ccc3c2)CC1` (centres undefined): 0.1 µM; `CCN(CC)C(=O)C(CCCN=C(N)N)NS(=O)(=O)c1cccc2c(N(C)C)cccc12` (centres undefined): 55 µM.
With `CCC1CCN(C(=O)C(CCCN=C(N)N)NS(=O)(=O)c2cccc3c(OC)cccc23)CC1` (centres undefined), the IC50 worked out at 0.6 µM.
Next, `CCC1CCN(C(=O)C(CCCNC(=N)N)NS(=O)(=O)c2cccc3ccccc23)CC1` (centres undefined): 1 µM.
Under `CCC1CCN(C(=O)C(CCCN=C(N)N)NS(=O)(=O)c2ccc3ccc(C)cc3c2)CC1` (centres undefined) stands 0.4 µM; under `CCC1CCN(C(=O)C(CCCNC(=N)N)NS(=O)(=O)c2cccc3c(C#N)cccc23)CC1` (centres undefined), 6 µM.
Under `N=C(N)NCCCC(NS(=O)(=O)c1ccc2ccccc2c1)C(=O)N1CCOCC1` (centres undefined) stands 20 µM; under `CC(C)NC(=O)C(CCCN=C(N)N)NS(=O)(=O)c1cccc2c(N(C)C)cccc12` (centres undefined), 1100 µM.
Take `CCC1CCN(C(=O)C(CCCN=C(N)N)NS(=O)(=O)c2cccc3c(Cl)cccc23)CC1` (centres undefined): the IC50 was 2 µM.
Next, `CC1CCN(C(=O)C(CCCN=C(N)N)NS(=O)(=O)c2ccc3c(c2)CCCC3)CC1` (centres undefined): 0.6 µM.
Under `CC1CCN(C(=O)C(CCCN=C(N)N)NS(=O)(=O)c2cccc3c(N(C)C)cccc23)CC1` (centres undefined) stands 0.3 µM; under `CCC1CCN(C(=O)C(CCCN=C(N)N)NS(=O)(=O)c2cccc3c(N(CC)CC)cccc23)CC1` (centres undefined), 0.3 µM; under `CCC1CCN(C(=O)C(CCCNC(=N)N)NS(=O)(=O)c2ccc3c(c2)oc2ccccc23)CC1` (centres undefined), 0.3 µM.
Under `CN(C)c1cccc2c(S(=O)(=O)NC(CCCNC(=N)N)C(=O)NCCc3ccccc3)cccc12` (centres undefined) stands 150 µM; under `COc1ccc2cc(S(=O)(=O)NC(CCCN=C(N)N)C(=O)N3CCC(C)CC3)cc(OC)c2c1` (centres undefined), 0.075 µM; under `CCC1CCN(C(=O)C(CCCN=C(N)N)NS(=O)(=O)c2ccc3cc4c(cc3c2)OCCO4)CC1` (centres undefined), 10 µM.
Consider `N=C(N)NCCCC(NS(=O)(=O)c1ccc2c(c1)CCCC2)C(=O)N1CCCC1` (centres undefined), for which the IC50 came out at 7 µM.

For the origin of these results see ChEMBL document CHEMBL1121484, “Thrombin inhibitors. 2. Amide derivatives of N alpha-substituted L-arginine” (J Med Chem, 1980).
